According to ChEMBL document CHEMBL4190304, “Peroxynitrite-Scavenging Glycosides from the Stem Bark of Catalpa ovata” (J Nat Prod, 2017):

test: Peroxynitrite scavenging activity assessed as inhibition of DHR 123 oxidation after 5 mins in presence of SIN-1 by fluorescence assay; format: functional
How it was run: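 ONOO− generated by decomposition of SIN-1 (10 μM) in buffer of 90 mM NaCl, 50 mM Na3PO4, 5 mM KCl, 100 μM DTPA, pH 7.4 (N2-purged, on ice), with DHR 123 working solution 5 μM. Fluorescence read (ex 480/em 530 nm) 5 min after treatment with and without SIN-1. Final minus background intensity gives % inhibition of oxidation; IC50, mean ± SD, three independent experiments. DL-penicillamine positive control.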

Row | SMILES | IC50 [µM]
1 | COc1ccc(C(=O)O[C@H]2[C@@H]3C=CO[C@@H](O[C@@H]4O[C@H](CO)[C@@H](O)[C@H](O)[C@H]4O)[C@@H]3[C@@]3(CO)O[C@@H]23)cc1OC | > 100
2 | COc1cc(/C=C/C(=O)O[C@@H]2C[C@@](O)(CO)[C@H]3[C@H](O[C@@H]4O[C@H](CO)[C@@H](O)[C@H](O)[C@H]4O)OC=C[C@H]32)ccc1O | 2
3 | O=C(O[C@H]1[C@@H]2CCO[C@@H](O[C@@H]3O[C@H](CO)[C@@H](O)[C@H](O)[C@H]3O)[C@@H]2[C@@]2(CO)O[C@@H]12)c1ccc(O)cc1 | 58.4
4 | COc1cc(CCO[C@@H]2O[C@H](CO)[C@@H](O)[C@H](O[C@@H]3O[C@H](C)[C@@H](O)[C@H](O)[C@H]3O)[C@H]2O)ccc1O | 7.7
5 | COc1ccc(/C=C/C(=O)O[C@H]2[C@@H]3C=CO[C@@H](O[C@@H]4O[C@H](CO)[C@@H](O)[C@H](O)[C@H]4O)[C@@H]3[C@@]3(CO)O[C@@H]23)cc1 | 78.5
6 | COc1cc(/C=C/C(=O)O[C@H]2[C@@H]3CCO[C@@H](O[C@@H]4O[C@H](CO)[C@@H](O)[C@H](O)[C@H]4O)[C@@H]3[C@@]3(CO)O[C@@H]23)ccc1O | 2.2
7 | O=C(OC[C@@]1(O)CO[C@@H](O[C@H]2[C@H](OCCc3ccc(O)cc3)O[C@H](CO)[C@@H](O)[C@@H]2O)[C@@H]1O)c1ccc(O)cc1 | 36.2
8 | COc1cc(C(=O)OC[C@@]2(O)CO[C@@H](O[C@H]3[C@H](OCCc4ccc(O)cc4)O[C@H](CO)[C@@H](O)[C@@H]3O)[C@@H]2O)ccc1O | 8.6
9 | COc1ccc(/C=C/C(=O)O[C@@H]2C[C@@](O)(CO)[C@H]3[C@H](O[C@@H]4O[C@H](CO)[C@@H](O)[C@H](O)[C@H]4O)OC=C[C@H]32)cc1O | 3.9
10 | COc1ccc(C(=O)O[C@H]2[C@@H]3C=CO[C@@H](O[C@@H]4O[C@H](CO)[C@@H](O)[C@H](O)[C@H]4O)[C@@H]3[C@@]3(CO)O[C@@H]23)cc1 | 36.4
11 | O=C(/C=C/c1ccc(O)cc1)OC[C@@]1(O)CO[C@@H](O[C@H]2[C@H](OCCc3ccc(O)cc3)O[C@H](CO)[C@@H](O)[C@@H]2O)[C@@H]1O | 4.5
12 | OC[C@H]1O[C@@H](OCCc2ccc(O)cc2)[C@H](O[C@@H]2OC[C@](O)(CO)[C@H]2O)[C@@H](O)[C@@H]1O | 15.7
13 | C[C@]1(O)C[C@@H](OC(=O)c2ccc(O)cc2)[C@@H]2CCO[C@@H](O[C@@H]3O[C@H](CO)[C@@H](O)[C@H](O)[C@H]3O)[C@@H]21 | 8.3
14 | O=C(O[C@@H]1C[C@@](O)(CO)[C@H]2[C@H](O[C@@H]3O[C@H](CO)[C@@H](O)[C@H](O)[C@H]3O)OCC[C@H]21)c1ccc(O)cc1 | 39.5
15 | O=C(OC1C[C@@]2(O)COC3C[C@@H](O[C@@H]4O[C@H](CO)[C@@H](O)[C@H](O)[C@H]4O)[C@H]2[C@H]1C3)c1ccc(O)cc1 (some centres undefined) | 76.7
16 | CC(C)(S)C(N)C(=O)O (racemic) [DL-PENICILLAMINE] | 3.4
17 | O=C(O[C@H]1[C@@H]2C=CO[C@@H](O[C@@H]3O[C@H](CO)[C@@H](O)[C@H](O)[C@H]3O)[C@@H]2[C@@]2(CO)O[C@@H]12)c1ccc(O)cc1 [CATALPOSIDE] | > 100
18 | COc1cc(C(=O)O[C@H]2[C@@H]3C=CO[C@@H](O[C@@H]4O[C@H](CO)[C@@H](O)[C@H](O)[C@H]4O)[C@@H]3[C@@]3(CO)O[C@@H]23)ccc1O [PICROSIDE II] | 6
19 | O=C(/C=C/c1ccc(O)cc1)O[C@H]1[C@@H]2C=CO[C@@H](O[C@@H]3O[C@H](CO)[C@@H](O)[C@H](O)[C@H]3O)[C@@H]2[C@@]2(CO)O[C@@H]12 [SPECIOSIDE] | 13.6

The next compounds have a lower IC50 than those just listed; values first:

Row | IC50 [µM] | SMILES
20 | 1.6 | COc1cc(/C=C/C(=O)O[C@H]2[C@@H]3C=CO[C@@H](O[C@@H]4O[C@H](CO)[C@@H](O)[C@H](O)[C@H]4O)[C@@H]3[C@@]3(CO)O[C@@H]23)ccc1O
21 | 0.48 | COc1cc(/C=C/C(=O)OC[C@H]2O[C@@H](Oc3ccc(O)cc3OC)[C@H](O)[C@@H](O)[C@@H]2O)ccc1O
22 | 0.17 | COc1cc(/C=C/C(=O)OC[C@H]2O[C@@H](Oc3ccc(CO)cc3OC)[C@H](O)[C@@H](O)[C@@H]2O)ccc1O
23 | 0.79 | COc1cc(/C=C/C(=O)OC[C@H]2O[C@@H](OC[C@@H]3c4cc(/C=C/C=O)cc(OC)c4O[C@H]3c3ccc(O)c(OC)c3)[C@H](O)[C@@H](O)[C@@H]2O)ccc1O
24 | 0.34 | COC/C=C/c1cc(OC)c2c(c1)[C@H](CO[C@@H]1O[C@H](COC(=O)/C=C/c3ccc(O)c(OC)c3)[C@@H](O)[C@H](O)[C@H]1O)[C@@H](c1ccc(O)c(OC)c1)O2
25 | 1.1 | COc1cc(/C=C/C(=O)OC[C@H]2O[C@@H](O[C@@H]3OC=C[C@H]4[C@H](OC(=O)/C=C/c5ccc(O)c(OC)c5)[C@@H]5O[C@]5(CO)[C@@H]34)[C@H](O)[C@@H](O)[C@@H]2O)ccc1O
26 | 0.88 | COc1cc(/C=C/C(=O)OC[C@]23O[C@H]2[C@@H](OC(=O)/C=C/c2ccc(O)c(OC)c2)[C@@H]2C=CO[C@@H](O[C@@H]4O[C@H](CO)[C@@H](O)[C@H](O)[C@H]4O)[C@@H]23)ccc1O
27 | 1.02 | COc1cc(/C=C/C(=O)OC[C@H]2O[C@@H](OCCC3(O)CCC(=O)CC3)[C@H](O)[C@@H](O)[C@@H]2O)ccc1O
28 | 0.14 | COc1cc(/C=C/C(=O)OC[C@H]2O[C@@H](OCCc3ccc(O)cc3)[C@H](O)[C@@H](O)[C@@H]2O)ccc1O
29 | 0.81 | COc1cc(/C=C/C(=O)OC[C@H]2OC(OC[C@H]3[C@@H](Cc4ccc(O)c(OC)c4)CO[C@@H]3c3ccc(O)c(OC)c3)[C@H](O)[C@@H](O)[C@@H]2O)ccc1O (some centres undefined)
